Test results published in ChEMBL document CHEMBL1821580, “Design, synthesis and bioevaluation of novel candidate selective estrogen receptor modulators” (Eur J Med Chem, 2011).
Active and inactive are the calls of the source. The calls are words filed in the database; no cut-off is given here.

Legend:
CCRF-CEM = assay: Cytostatic activity against human CEM cells after 3 days by coulter counter assay; format: functional, cell-based; conditions: 72 h
Method in brief: (§1)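 Tumor cells seeded in 96-well plates and exposed to a range of compound concentrations. Exposure was 2 days for L1210 and 3 days for Molt4/C8 and CEM. Cell number was counted on a Coulter particle counter. IC50 is the concentration inhibiting proliferation by 50%. Run in triplicate.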

L1210 = assay: Cytostatic activity against mouse L1210 cells after 2 days by coulter counter assay; format: functional, cell-based; conditions: L1210, 48 h; method in brief: as §1
MOLT-4 = assay: Cytostatic activity against human Molt4/C8 cells after 3 days by coulter counter assay; format: functional, cell-based; conditions: MOLT-4, 72 h; method in brief: as §1
MCF7 = assay: Cytotoxicity activity against human MCF7 cells by MTS assay; format: functional, cell-based
Method in brief: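 MCF-7 cells in DMEM with 10% heat-inactivated FBS, seeded at 30,000 cells/well in 24-well plates. After compound treatment, viability was read by MTS assay (CellTiter 96 AQueous). Run in triplicate.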

[1] = biological target: T1, Estrogen receptor (Homo sapiens) (UniProt P03372); assay: Binding affinity to estrogen receptor alpha in human MCF7 cells assessed as NR peptide-ERalpha complex formation at 2.5 uM by colorimetric ELISA; format: cell-based
T1 sequence (whole entry): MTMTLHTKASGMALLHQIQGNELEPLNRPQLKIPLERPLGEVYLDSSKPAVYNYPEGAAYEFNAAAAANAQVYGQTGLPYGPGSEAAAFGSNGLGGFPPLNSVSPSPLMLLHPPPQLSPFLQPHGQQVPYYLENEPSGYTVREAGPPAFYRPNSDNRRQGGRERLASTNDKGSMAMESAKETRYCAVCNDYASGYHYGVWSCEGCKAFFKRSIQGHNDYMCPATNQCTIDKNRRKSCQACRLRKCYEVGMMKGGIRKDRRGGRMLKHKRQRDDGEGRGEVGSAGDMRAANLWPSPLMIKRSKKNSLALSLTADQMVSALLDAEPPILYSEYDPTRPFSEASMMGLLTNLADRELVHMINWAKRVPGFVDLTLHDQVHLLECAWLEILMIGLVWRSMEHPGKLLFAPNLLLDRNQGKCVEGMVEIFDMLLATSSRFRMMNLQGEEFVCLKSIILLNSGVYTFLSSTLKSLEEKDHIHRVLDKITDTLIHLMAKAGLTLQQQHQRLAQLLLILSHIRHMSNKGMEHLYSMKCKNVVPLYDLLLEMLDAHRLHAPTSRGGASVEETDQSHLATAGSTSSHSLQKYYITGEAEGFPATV

[2] = biological target: T1, Estrogen receptor (Homo sapiens); assay: Binding affinity to estrogen receptor alpha in human MCF7 cells assessed as NR peptide-ERalpha complex formation at 25 uM by colorimetric ELISA; format: cell-based

## Oc1ccc2ccccc2c1C(c1ccccc1)N1CCC(O)CC1 (configuration not stated)
CCRF-CEM
  IC50: 36 µM
L1210
  IC50: 50 µM
MOLT-4
  IC50: 43 µM

## COc1ccc(C(c2c(O)ccc3ccccc23)N2CCC(O)CC2)cc1 (configuration not stated)
CCRF-CEM
  IC50: 14 µM
L1210
  IC50: 42 µM
MOLT-4
  IC50: 35 µM

## Oc1ccc2ccccc2c1C(c1ccc(Cl)c(Cl)c1)N1CCC(O)CC1 (configuration not stated)
CCRF-CEM
  IC50: 17 µM
L1210
  IC50: 43 µM
MOLT-4
  IC50: 36 µM

## CC(=O)OC1CCN(C(c2ccc3c(c2)OCO3)c2c(O)ccc3ccccc23)CC1 (configuration not stated)
CCRF-CEM
  IC50: 51 µM
L1210
  IC50: 48 µM
MOLT-4
  IC50: 69 µM

## CC(=O)OC1CCN(C(c2ccccn2)c2c(O)ccc3ccccc23)CC1 (configuration not stated)
CCRF-CEM
  IC50: 55 µM
L1210
  IC50: 92 µM
MOLT-4
  IC50: 49 µM

## CN(C)CCOc1ccc(Cc2c(O)ccc3ccccc23)cc1
MCF7
  IC50: 10.2 µM

## CCN(CC)CCOc1ccc(Cc2c(O)ccc3ccccc23)cc1
MCF7
  IC50: 6.2 µM

## CC(C)N(CCOc1ccc(Cc2c(O)ccc3ccccc23)cc1)C(C)C
MCF7
  IC50: 7.54 µM

## Oc1ccc2ccccc2c1Cc1ccc(OCCN2CCCC2)cc1
MCF7
  IC50: 6.71 µM

## Oc1ccc2ccccc2c1Cc1ccc(OCCN2CCCCC2)cc1
MCF7
  IC50: 6.82 µM

## Oc1ccc2ccccc2c1Cc1ccc(OCCN2CCOCC2)cc1
MCF7
  IC50: > 25 µM

## CC1CCN(CCOc2ccc(Cc3c(O)ccc4ccccc34)cc2)CC1
[1]
  Activity: Active
[2]
  Activity: Active
MCF7
  IC50: 4.38 µM

## Oc1ccc2ccccc2c1Cc1ccc(OCCN2CCCCCC2)cc1
MCF7
  IC50: 6.21 µM

## CN(C)CCOc1ccc(C(c2c(O)ccc3ccccc23)N2CCC(O)CC2)cc1 (racemic)
MCF7
  IC50: 22.6 µM

## CCN(CC)CCOc1ccc(C(c2c(O)ccc3ccccc23)N2CCC(O)CC2)cc1 (racemic)
MCF7
  IC50: 19 µM

## CC(C)N(CCOc1ccc(C(c2c(O)ccc3ccccc23)N2CCC(O)CC2)cc1)C(C)C (racemic)
MCF7
  IC50: 52.3 µM

## Oc1ccc2ccccc2c1C(c1ccc(OCCN2CCCC2)cc1)N1CCC(O)CC1 (racemic)
MCF7
  IC50: 37.5 µM

## Oc1ccc2ccccc2c1C(c1ccc(OCCN2CCCCC2)cc1)N1CCC(O)CC1 (racemic)
MCF7
  IC50: 36.4 µM

## Oc1ccc2ccccc2c1C(c1ccc(OCCN2CCOCC2)cc1)N1CCC(O)CC1 (racemic)
MCF7
  IC50: 424 µM

## Oc1ccc2ccccc2c1C(c1ccncc1)N1CCC(O)CC1 (single isomer, unassigned; (+))
CCRF-CEM
  IC50: 133 µM
L1210
  IC50: 154 µM
MOLT-4
  IC50: 107 µM

## Oc1ccc2ccccc2c1C(c1ccccn1)N1CCC(O)CC1 (single isomer, unassigned; (+))
CCRF-CEM
  IC50: 54 µM
L1210
  IC50: 118 µM
MOLT-4
  IC50: 52 µM

## CC(=O)OC1CCN(C(c2ccccc2)c2c(O)ccc3ccccc23)CC1 (single isomer, unassigned; (+))
CCRF-CEM
  IC50: 31 µM
L1210
  IC50: 58 µM
MOLT-4
  IC50: 38 µM

## CC(=O)OC1CCN(C(c2ccc(F)cc2)c2c(O)ccc3ccccc23)CC1 (single isomer, unassigned; (+))
CCRF-CEM
  IC50: 27 µM
L1210
  IC50: 45 µM
MOLT-4
  IC50: 40 µM

## CC(=O)OC1CCN(C(c2ccc(Cl)cc2)c2c(O)ccc3ccccc23)CC1 (single isomer, unassigned; (+))
CCRF-CEM
  IC50: 28 µM
L1210
  IC50: 41 µM
MOLT-4
  IC50: 35 µM

## CC(=O)OC1CCN(C(c2ccc(C)cc2)c2c(O)ccc3ccccc23)CC1 (single isomer, unassigned; (+))
CCRF-CEM
  IC50: 35 µM
L1210
  IC50: 45 µM
MOLT-4
  IC50: 47 µM

## COc1ccc(C(c2c(O)ccc3ccccc23)N2CCC(OC(C)=O)CC2)cc1 (single isomer, unassigned; (+))
CCRF-CEM
  IC50: 22 µM
L1210
  IC50: 43 µM
MOLT-4
  IC50: 42 µM

## CC(=O)OC1CCN(C(c2ccc(Cl)c(Cl)c2)c2c(O)ccc3ccccc23)CC1 (single isomer, unassigned; (+))
CCRF-CEM
  IC50: 15 µM
L1210
  IC50: 31 µM
MOLT-4
  IC50: 34 µM

## COc1ccc(C(c2c(O)ccc3ccccc23)N2CCC(OC(C)=O)CC2)cc1OC (single isomer, unassigned; (+))
CCRF-CEM
  IC50: 24 µM
L1210
  IC50: 48 µM
MOLT-4
  IC50: 12 µM

## Oc1ccc2ccccc2c1C(c1ccc(F)cc1)N1CCC(O)CC1 (single isomer, unassigned; (-))
CCRF-CEM
  IC50: 24 µM
L1210
  IC50: 44 µM
MOLT-4
  IC50: 41 µM

## Oc1ccc2ccccc2c1C(c1ccc(Cl)cc1)N1CCC(O)CC1 (single isomer, unassigned; (-))
CCRF-CEM
  IC50: 19 µM
L1210
  IC50: 46 µM
MOLT-4
  IC50: 33 µM

## Cc1ccc(C(c2c(O)ccc3ccccc23)N2CCC(O)CC2)cc1 (single isomer, unassigned; (-))
CCRF-CEM
  IC50: 29 µM
L1210
  IC50: 44 µM
MOLT-4
  IC50: 39 µM

## COc1ccc(C(c2c(O)ccc3ccccc23)N2CCC(O)CC2)cc1OC (single isomer, unassigned; (-))
CCRF-CEM
  IC50: 25 µM
L1210
  IC50: 50 µM
MOLT-4
  IC50: 18 µM

## Oc1ccc2ccccc2c1C(c1ccc2c(c1)OCO2)N1CCC(O)CC1 (single isomer, unassigned; (-))
CCRF-CEM
  IC50: 37 µM
L1210
  IC50: 45 µM
MOLT-4
  IC50: 44 µM

## CC(=O)OC1CCN(C(c2ccncc2)c2c(O)ccc3ccccc23)CC1 (single isomer, unassigned; (-))
CCRF-CEM
  IC50: 79 µM
L1210
  IC50: 80 µM
MOLT-4
  IC50: 59 µM

## CC/C(=C(\c1ccccc1)c1ccc(OCCN(C)C)cc1)c1ccccc1 [TAMOXIFEN]
MCF7
  IC50: 31 µM
